Active and inactive are the calls of the source.
Columns and labels:
[1] = molecular target: BDNF/NT-3 growth factors receptor (Homo sapiens) (UniProt Q16620); assay: Induction of TrkB activation in human SH-SY5Y cells assessed as increase in phosphorylated TrkB level at 10 uM after 4 hrs by Western blot analysis; type: cell-based; conditions: filed as activator
N2a [2] = assay: Neuroprotective activity against corticosterone-induced neurotoxicity in mouse N2a cells assessed as increase in cell viability at 10 uM preincubated for 24 hrs followed by corticosterone addition and measured after 24 hrs; type: functional, cell-based; conditions: time 48.0 hrs
Outline: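 Mouse neuroblastoma N2a cells were pretreated with test compound for 24 hrs. They were then co-treated with the neurotoxin, printed as cortisone, at 400 μM for a further 24 hrs before neuroprotection was assessed. P value thresholds were ≤0.05, <0.01 and 0.001.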

SH-SY5Y [3] = assay: Neuroprotective activity against corticosterone-induced neurotoxicity in human SH-SY5Y cells assessed as induction of BDNF neurotropic response at 10 uM preincubated for 2 hrs followed by corticosterone addition and measured after 4 hrs by ELISA; type: functional, cell-based; conditions: time 6.0 hrs
[4] = molecular target: BDNF/NT-3 growth factors receptor (Homo sapiens) (UniProt Q16620); assay: Induction of TrkB activation in human SH-SY5Y cells assessed as increase in Akt phosphorylation at 10 uM after 4 hrs by Western blot analysis; type: cell-based; conditions: filed as activator
[5] = molecular target: BDNF/NT-3 growth factors receptor (Homo sapiens) (UniProt Q16620); assay: Induction of TrkB activation in human SH-SY5Y cells assessed as increase in ERK1/2 phosphorylation at 10 uM after 4 hrs by Western blot analysis; type: cell-based; conditions: filed as activator
N2a [6] = assay: Neuroprotective activity against corticosterone-induced neurotoxicity in mouse N2a cells assessed as increase in cell viability at 5 nM preincubated for 24 hrs followed by corticosterone addition and measured after 24 hrs; type: functional, cell-based; conditions: time 48.0 hrs
SH-SY5Y [7] = assay: Neuroprotective activity against corticosterone-induced neurotoxicity in human SH-SY5Y cells assessed as induction of BDNF neurotropic response at 5 nM preincubated for 2 hrs followed by corticosterone addition and measured after 4 hrs by ELISA; type: functional, cell-based; conditions: time 6.0 hrs
[8] = molecular target: BDNF/NT-3 growth factors receptor (Homo sapiens) (UniProt Q16620); assay: Induction of TrkB activation in human SH-SY5Y cells assessed as increase in phosphorylated TrkB level at 5 nM after 4 hrs by Western blot analysis; type: cell-based; conditions: filed as activator
[9] = molecular target: BDNF/NT-3 growth factors receptor (Homo sapiens) (UniProt Q16620); assay: Induction of TrkB activation in human SH-SY5Y cells assessed as increase in Akt phosphorylation at 5 nM after 4 hrs by Western blot analysis; type: cell-based; conditions: filed as activator
[10] = molecular target: BDNF/NT-3 growth factors receptor (Homo sapiens) (UniProt Q16620); assay: Induction of TrkB activation in human SH-SY5Y cells assessed as increase in ERK1/2 phosphorylation at 5 nM after 4 hrs by Western blot analysis; type: cell-based; conditions: filed as activator

Measured: Activity

Sequence of BDNF/NT-3 growth factors receptor (Homo sapiens) (Q16620 32-822 limits assumed): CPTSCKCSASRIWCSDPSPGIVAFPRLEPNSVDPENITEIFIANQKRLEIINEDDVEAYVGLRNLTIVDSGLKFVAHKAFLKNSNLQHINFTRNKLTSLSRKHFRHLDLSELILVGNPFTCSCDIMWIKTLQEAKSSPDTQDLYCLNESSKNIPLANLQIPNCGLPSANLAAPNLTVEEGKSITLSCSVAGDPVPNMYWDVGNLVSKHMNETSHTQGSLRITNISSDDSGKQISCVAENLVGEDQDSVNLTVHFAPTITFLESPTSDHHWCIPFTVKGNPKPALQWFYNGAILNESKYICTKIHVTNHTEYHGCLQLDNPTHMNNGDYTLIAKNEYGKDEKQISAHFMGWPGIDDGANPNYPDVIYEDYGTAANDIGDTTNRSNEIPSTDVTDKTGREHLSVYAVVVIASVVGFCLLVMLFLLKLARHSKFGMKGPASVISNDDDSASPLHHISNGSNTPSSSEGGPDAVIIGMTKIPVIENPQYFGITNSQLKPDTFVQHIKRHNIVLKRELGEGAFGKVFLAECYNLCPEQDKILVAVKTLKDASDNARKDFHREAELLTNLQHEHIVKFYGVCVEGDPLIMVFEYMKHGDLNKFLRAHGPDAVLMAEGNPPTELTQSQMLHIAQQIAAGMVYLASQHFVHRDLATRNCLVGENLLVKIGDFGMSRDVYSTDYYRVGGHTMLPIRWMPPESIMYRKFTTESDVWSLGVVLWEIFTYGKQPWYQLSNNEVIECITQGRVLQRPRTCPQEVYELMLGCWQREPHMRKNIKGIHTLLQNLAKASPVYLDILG

OCCc1ccc(O)cc1
active: [1] | N2a [2] | SH-SY5Y [3] | [4] | [5]

OCCc1c[nH]c2ccccc12
active: [1] | N2a [2] | SH-SY5Y [3] | [4] | [5]

O=c1cc(-c2ccccc2)oc2c(O)c(O)ccc12
active: N2a [6] | SH-SY5Y [7] | [8] | [9] | [10]
